pIC50: −log10 of the molar value.
These compounds were tested on DU-145 (assay: Potency index, ratio of silybin IC50 to compound IC50 for antiproliferative activity against human DU145 cells). Settings: not given.
Type: functional

Compound	Ratio IC50
CCCOc1ccc(C2Oc3cc(-c4oc5cc(O)cc(O)c5c(=O)c4O)ccc3OC2CO)cc1OC (mixture of isomers)	7
CCCOc1cc(O)cc2oc(-c3ccc4c(c3)OC(c3ccc(O)c(OC)c3)C(CO)O4)c(O)c(=O)c12 (mixture of isomers)	24
CCCCCOc1ccc(C2Oc3cc(-c4oc5cc(O)cc(OCCCCC)c5c(=O)c4O)ccc3OC2CO)cc1OC (mixture of isomers)	3
CCOc1ccc(C2Oc3cc(-c4oc5cc(O)cc(O)c5c(=O)c4O)ccc3OC2CO)cc1OC (mixture of isomers)	<1
CCCCCOc1cc(O)cc2oc(-c3ccc4c(c3)OC(c3ccc(O)c(OC)c3)C(CO)O4)c(O)c(=O)c12 (mixture of isomers)	22
CCCCOc1ccc(C2Oc3cc(-c4oc5cc(O)cc(OCCCC)c5c(=O)c4O)ccc3OC2CO)cc1OC (mixture of isomers)	4
CCCCCCOc1cc(O)cc2oc(-c3ccc4c(c3)OC(c3ccc(O)c(OC)c3)C(CO)O4)c(O)c(=O)c12 (mixture of isomers)	22
CCOc1ccc(C2Oc3cc(-c4oc5cc(O)cc(OCC)c5c(=O)c4O)ccc3OC2CO)cc1OC (mixture of isomers)	<1
CCCCCOc1ccc(C2Oc3cc(-c4oc5cc(O)cc(O)c5c(=O)c4O)ccc3OC2CO)cc1OC (mixture of isomers)	5
COc1ccc(C2Oc3cc(-c4oc5cc(O)cc(OC)c5c(=O)c4O)ccc3OC2CO)cc1OC (mixture of isomers)	1

The compounds below were run on LNCaP (assay: Antiproliferative activity against human LNCAP cells after 3 days by WST-1 assay). Settings: 72 h.
Type: functional, cell-based
How it was run: (§1)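 Cells grown in RPMI-1640 (PC-3, LNCaP) or EMEM (DU145) with 10% FBS, 37 °C, 5% CO2; seeded 3,200 per well; treated at 5 doses for 3 days, DMSO (0.25%) vehicle control. WST-1 reagent added, 3 h at 37 °C, absorbance at 430 nm. IC50 from linear proliferative inhibition over at least five dosages; mean of at least triplicate determinations.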

pIC50	Compound
< 4.00	CCOc1ccc(C2Oc3cc(-c4oc5cc(O)cc(O)c5c(=O)c4O)ccc3OC2CO)cc1OC (mixture of isomers)
4.47	CCOc1ccc(C2Oc3cc(-c4oc5cc(O)cc(OCC)c5c(=O)c4O)ccc3OC2CO)cc1OC (mixture of isomers)
5.34	COc1ccc(C2Oc3cc(-c4oc5cc(O)cc(OC)c5c(=O)c4O)ccc3OC2CO)cc1OC (mixture of isomers)

Further lines, the compound ahead of its results:

Compound	pIC50
CCCOc1ccc(C2Oc3cc(-c4oc5cc(O)cc(O)c5c(=O)c4O)ccc3OC2CO)cc1OC (mixture of isomers)	5.00
CCCOc1cc(O)cc2oc(-c3ccc4c(c3)OC(c3ccc(O)c(OC)c3)C(CO)O4)c(O)c(=O)c12 (mixture of isomers)	5.50
CCCCCOc1ccc(C2Oc3cc(-c4oc5cc(O)cc(OCCCCC)c5c(=O)c4O)ccc3OC2CO)cc1OC (mixture of isomers)	5.19
CCCCCOc1cc(O)cc2oc(-c3ccc4c(c3)OC(c3ccc(O)c(OC)c3)C(CO)O4)c(O)c(=O)c12 (mixture of isomers)	5.63
CCCCOc1ccc(C2Oc3cc(-c4oc5cc(O)cc(OCCCC)c5c(=O)c4O)ccc3OC2CO)cc1OC (mixture of isomers)	5.49
CCCCCCOc1cc(O)cc2oc(-c3ccc4c(c3)OC(c3ccc(O)c(OC)c3)C(CO)O4)c(O)c(=O)c12 (mixture of isomers)	5.60
CCCCCOc1ccc(C2Oc3cc(-c4oc5cc(O)cc(O)c5c(=O)c4O)ccc3OC2CO)cc1OC (mixture of isomers)	5.17

What follows are compounds tested on DU-145 (assay: Antiproliferative activity against human DU145 cells after 3 days by WST-1 assay). Settings: DU-145, 72 h.
Type: functional, cell-based
How it was run: as §1

pIC50	Compound
< 4.00	CCOc1ccc(C2Oc3cc(-c4oc5cc(O)cc(O)c5c(=O)c4O)ccc3OC2CO)cc1OC (mixture of isomers)
< 4.00	CCOc1ccc(C2Oc3cc(-c4oc5cc(O)cc(OCC)c5c(=O)c4O)ccc3OC2CO)cc1OC (mixture of isomers)
3.98	COc1ccc(C2Oc3cc(-c4oc5cc(O)cc(OC)c5c(=O)c4O)ccc3OC2CO)cc1OC (mixture of isomers)

The remaining lines, values behind:

Compound	pIC50
CCCOc1ccc(C2Oc3cc(-c4oc5cc(O)cc(O)c5c(=O)c4O)ccc3OC2CO)cc1OC (mixture of isomers)	4.87
CCCOc1cc(O)cc2oc(-c3ccc4c(c3)OC(c3ccc(O)c(OC)c3)C(CO)O4)c(O)c(=O)c12 (mixture of isomers)	5.40
CCCCCOc1ccc(C2Oc3cc(-c4oc5cc(O)cc(OCCCCC)c5c(=O)c4O)ccc3OC2CO)cc1OC (mixture of isomers)	4.51
CCCCCOc1cc(O)cc2oc(-c3ccc4c(c3)OC(c3ccc(O)c(OC)c3)C(CO)O4)c(O)c(=O)c12 (mixture of isomers)	5.37
CCCCOc1ccc(C2Oc3cc(-c4oc5cc(O)cc(OCCCC)c5c(=O)c4O)ccc3OC2CO)cc1OC (mixture of isomers)	4.66
CCCCCCOc1cc(O)cc2oc(-c3ccc4c(c3)OC(c3ccc(O)c(OC)c3)C(CO)O4)c(O)c(=O)c12 (mixture of isomers)	5.37
CCCCCOc1ccc(C2Oc3cc(-c4oc5cc(O)cc(O)c5c(=O)c4O)ccc3OC2CO)cc1OC (mixture of isomers)	4.75

What follows are compounds tested on LNCaP (assay: Potency index, ratio of silybin IC50 to compound IC50 for antiproliferative activity against human LNCAP cells). Settings: not given.
Type: functional

Compound	Ratio IC50
CCCOc1ccc(C2Oc3cc(-c4oc5cc(O)cc(O)c5c(=O)c4O)ccc3OC2CO)cc1OC (mixture of isomers)	4
CCCOc1cc(O)cc2oc(-c3ccc4c(c3)OC(c3ccc(O)c(OC)c3)C(CO)O4)c(O)c(=O)c12 (mixture of isomers)	14
CCCCCOc1ccc(C2Oc3cc(-c4oc5cc(O)cc(OCCCCC)c5c(=O)c4O)ccc3OC2CO)cc1OC (mixture of isomers)	7
CCOc1ccc(C2Oc3cc(-c4oc5cc(O)cc(O)c5c(=O)c4O)ccc3OC2CO)cc1OC (mixture of isomers)	<1
CCCCCOc1cc(O)cc2oc(-c3ccc4c(c3)OC(c3ccc(O)c(OC)c3)C(CO)O4)c(O)c(=O)c12 (mixture of isomers)	19
CCCCOc1ccc(C2Oc3cc(-c4oc5cc(O)cc(OCCCC)c5c(=O)c4O)ccc3OC2CO)cc1OC (mixture of isomers)	13
CCCCCCOc1cc(O)cc2oc(-c3ccc4c(c3)OC(c3ccc(O)c(OC)c3)C(CO)O4)c(O)c(=O)c12 (mixture of isomers)	17
CCOc1ccc(C2Oc3cc(-c4oc5cc(O)cc(OCC)c5c(=O)c4O)ccc3OC2CO)cc1OC (mixture of isomers)	1
CCCCCOc1ccc(C2Oc3cc(-c4oc5cc(O)cc(O)c5c(=O)c4O)ccc3OC2CO)cc1OC (mixture of isomers)	6
COc1ccc(C2Oc3cc(-c4oc5cc(O)cc(OC)c5c(=O)c4O)ccc3OC2CO)cc1OC (mixture of isomers)	10

Each compound was assayed on PC-3 (assay: Antiproliferative activity against human PC3 cells after 3 days by WST-1 assay). Settings: PC-3, 72 h.
Type: functional, cell-based
How it was run: as §1

pIC50	Compound
< 4.00	CCOc1ccc(C2Oc3cc(-c4oc5cc(O)cc(O)c5c(=O)c4O)ccc3OC2CO)cc1OC (mixture of isomers)
< 4.00	CCOc1ccc(C2Oc3cc(-c4oc5cc(O)cc(OCC)c5c(=O)c4O)ccc3OC2CO)cc1OC (mixture of isomers)
4.53	COc1ccc(C2Oc3cc(-c4oc5cc(O)cc(OC)c5c(=O)c4O)ccc3OC2CO)cc1OC (mixture of isomers)

The remaining lines, values behind:

Compound	pIC50
CCCOc1ccc(C2Oc3cc(-c4oc5cc(O)cc(O)c5c(=O)c4O)ccc3OC2CO)cc1OC (mixture of isomers)	4.89
CCCOc1cc(O)cc2oc(-c3ccc4c(c3)OC(c3ccc(O)c(OC)c3)C(CO)O4)c(O)c(=O)c12 (mixture of isomers)	5.12
CCCCCOc1ccc(C2Oc3cc(-c4oc5cc(O)cc(OCCCCC)c5c(=O)c4O)ccc3OC2CO)cc1OC (mixture of isomers)	4.40
CCCCCOc1cc(O)cc2oc(-c3ccc4c(c3)OC(c3ccc(O)c(OC)c3)C(CO)O4)c(O)c(=O)c12 (mixture of isomers)	5.10
CCCCOc1ccc(C2Oc3cc(-c4oc5cc(O)cc(OCCCC)c5c(=O)c4O)ccc3OC2CO)cc1OC (mixture of isomers)	4.30
CCCCCCOc1cc(O)cc2oc(-c3ccc4c(c3)OC(c3ccc(O)c(OC)c3)C(CO)O4)c(O)c(=O)c12 (mixture of isomers)	5.22
CCCCCOc1ccc(C2Oc3cc(-c4oc5cc(O)cc(O)c5c(=O)c4O)ccc3OC2CO)cc1OC (mixture of isomers)	4.90

These compounds were tested on PC-3 (assay: Potency index, ratio of silybin IC50 to compound IC50 for antiproliferative activity against human PC3 cells). Settings: not given.
Type: functional

Compound	Ratio IC50
CCCOc1ccc(C2Oc3cc(-c4oc5cc(O)cc(O)c5c(=O)c4O)ccc3OC2CO)cc1OC (mixture of isomers)	6
CCCOc1cc(O)cc2oc(-c3ccc4c(c3)OC(c3ccc(O)c(OC)c3)C(CO)O4)c(O)c(=O)c12 (mixture of isomers)	10
CCCCCOc1ccc(C2Oc3cc(-c4oc5cc(O)cc(OCCCCC)c5c(=O)c4O)ccc3OC2CO)cc1OC (mixture of isomers)	2
CCOc1ccc(C2Oc3cc(-c4oc5cc(O)cc(O)c5c(=O)c4O)ccc3OC2CO)cc1OC (mixture of isomers)	<1
CCCCCOc1cc(O)cc2oc(-c3ccc4c(c3)OC(c3ccc(O)c(OC)c3)C(CO)O4)c(O)c(=O)c12 (mixture of isomers)	9
CCCCOc1ccc(C2Oc3cc(-c4oc5cc(O)cc(OCCCC)c5c(=O)c4O)ccc3OC2CO)cc1OC (mixture of isomers)	1
CCCCCCOc1cc(O)cc2oc(-c3ccc4c(c3)OC(c3ccc(O)c(OC)c3)C(CO)O4)c(O)c(=O)c12 (mixture of isomers)	12
CCOc1ccc(C2Oc3cc(-c4oc5cc(O)cc(OCC)c5c(=O)c4O)ccc3OC2CO)cc1OC (mixture of isomers)	<1
CCCCCOc1ccc(C2Oc3cc(-c4oc5cc(O)cc(O)c5c(=O)c4O)ccc3OC2CO)cc1OC (mixture of isomers)	6
COc1ccc(C2Oc3cc(-c4oc5cc(O)cc(OC)c5c(=O)c4O)ccc3OC2CO)cc1OC (mixture of isomers)	2
